ChEMBL document CHEMBL1932986, “Synthesis and in vitro antimycobacterial activity of compounds derived from (R)- and (S)-2-amino-1-butanol - The crucial role of the configuration” (Eur J Med Chem, 2012)
Converted amounts (≈) assume the structure as drawn. The source made the active and inactive calls. No cut-off for these calls is given here.

How the values were obtained:
[1] = test system: Mycobacterium tuberculosis; experiment: Antimycobacterial activity against Mycobacterium tuberculosis H37Rv after 45 days; assay type: functional
Summary of the method: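 Canetti proportion method. Compound in DMSO is added to Löwenstein–Jensen egg medium before coagulation (30 min, 85 °C), tested at three levels plus a lower one where needed. Tubes are inoculated with H37Rv at 10⁵ cells/ml and incubated 45 days at 37 °C. Colony counts versus drug-free control give percentage inhibition.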

[2] = test system: Mycobacterium tuberculosis; experiment: Ratio of ethambutol dihydrochloride MIC to compound MIC for Mycobacterium tuberculosis H37Rv; assay type: functional
[3] = test system: Bacillus mycoides; experiment: Antibacterial activity against Bacillus mycoides DSMZ 274 at 50 mg/ml after 24 hrs by agar diffusion test; assay type: functional; conditions: for zone of inhibition at 50000 µg/mL: DSMZ 274, 24 h, read-out: DIZ
Summary of the method: (§1)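 Agar diffusion: wells in agar filled with […] DMSO solution of compound at various concentrations; diameter of clear zone around application point measured. Bacteria grown 24 h at 37 °C on nutrient agar. Compounds first screened at 50 mg/ml; those active then tested at lower concentrations. Bracketed value = lowest concentration (mg/ml) giving zone >11 mm, reported only if activity retained at ≤1.25 mg/ml.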

[4] = Selectivity index, ratio of IC50 for human HEK293T cells to MIC for Mycobacterium tuberculosis H37Rv; assay type: functional, HEK-293T
[5] = test system: Acinetobacter johnsonii; experiment: Antibacterial activity against Acinetobacter johnsonii ATCC 17909 at 50 mg/ml after 24 hrs by agar diffusion test; assay type: functional; conditions: for zone of inhibition at 50000 µg/mL: ATCC 17909, 24 h, read-out: DIZ; summary of the method: as §1
[6] = test system: Candida tropicalis; experiment: Antifungal activity against Candida tropicalis ATCC 20336 at 50 mg/ml after 72 hrs by agar diffusion test; assay type: functional; conditions: for zone of inhibition at 50000 µg/mL: ATCC 20336, 72 h, read-out: DIZ
Summary of the method: (§2)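 Agar diffusion: yeasts grown on yeast peptone dextrose agar and fungi on potato dextrose agar. Wells are filled with […] of compound solution in DMSO at various concentrations, and the clear-zone diameter is measured. Bracketed values give the lowest concentration (mg/ml) that produces a zone >11 mm. A first screen is run at 50 mg/ml.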

[7] = test system: Bacillus cereus; experiment: Antibacterial activity against Bacillus cereus ATCC 11778 at 50 mg/ml after 24 hrs by agar diffusion test; assay type: functional; conditions: for zone of inhibition at 50000 µg/mL: ATCC 11778, 24 h, read-out: DIZ; summary of the method: as §1
[8] = test system: Micrococcus luteus; experiment: Antibacterial activity against Micrococcus luteus ATCC 9631 at 50 mg/ml after 24 hrs by agar diffusion test; assay type: functional; conditions: for zone of inhibition at 50000 µg/mL: ATCC 9631, 24 h, read-out: DIZ; summary of the method: as §1
[9] = test system: Staphylococcus aureus; experiment: Antibacterial activity against Staphylococcus aureus NRRL B 313 at 50 mg/ml after 24 hrs by agar diffusion test; assay type: functional; conditions: for zone of inhibition at 50000 µg/mL: NRRL B 313, 24 h, read-out: DIZ
Summary of the method: (§3)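 Agar diffusion: bacteria grown 24 h at 37 °C on nutrient agar. Wells in the agar are filled with […] of compound solution in DMSO at various concentrations. The diameter of the clear zone around the application point is measured. Bracketed values give the lowest concentration (mg/ml) that produces a zone >11 mm. A first screen is run at 50 mg/ml.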

[10] = test system: Bacillus subtilis; experiment: Antibacterial activity against Bacillus subtilis ATCC 6633 at 50 mg/ml after 24 hrs by agar diffusion test; assay type: functional; summary of the method: as §1
[11] = test system: Escherichia coli; experiment: Antibacterial activity against Escherichia coli ATCC 8739 at 50 mg/ml after 24 hrs by agar diffusion test; assay type: functional; summary of the method: as §1
[12] = test system: Micrococcus luteus; experiment: Antibacterial activity against Sarcina lutea ATCC 9341 at 50 mg/ml after 24 hrs by agar diffusion test; assay type: functional; conditions: for zone of inhibition at 50000 µg/mL: ATCC 9341, 24 h, read-out: DIZ; summary of the method: as §3
[13] = test system: HEK-293T; experiment: Cytotoxicity against human HEK293T cells after 72 hrs by MTT assay; assay type: cell-based
Summary of the method: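 293T cells in RPMI-1640 with 10% heat-inactivated FCS and 2 mM L-glutamine, 37 °C, 5% CO2. Cells seeded at 3.5 × 10⁵ cells/ml, grown 24 h, then exposed 72 h to DMSO-diluted compounds (final solvent ≤0.5%), ≥8 wells per concentration. MTT added 4 h, formazan dissolved in 5% HCOOH/2-propanol, absorbance read at 580 nm. IC50 obtained by sigmoidal nonlinear regression against untreated control.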

[14] = test system: Saccharomyces cerevisiae; experiment: Antifungal activity against Saccharomyces cerevisiae ATCC 9763 at 50 mg/ml after 72 hrs by agar diffusion test; assay type: functional; conditions: for zone of inhibition at 50000 µg/mL: ATCC 9763, 72 h, read-out: DIZ; summary of the method: as §2
[15] = Solubility of the compound in deionized water; assay type: physicochemical
[16] = test system: Priestia megaterium; experiment: Antibacterial activity against Bacillus megaterium NRRL 1353895 at 50 mg/ml after 24 hrs by agar diffusion test; assay type: functional; conditions: for zone of inhibition at 50000 µg/mL: NRRL 1353895, 24 h, read-out: DIZ; summary of the method: as §1
[17] = test system: Bacillus; experiment: Antibacterial activity against Bacillus idosus B 241 at 50 mg/ml after 24 hrs by agar diffusion test; assay type: functional; conditions: for zone of inhibition at 50000 µg/mL: B 241, 24 h, read-out: DIZ; summary of the method: as §1
[18] = test system: Penicillium chrysogenum; experiment: Antifungal activity against Penicillium chrysogenum CECT 2802 at 50 mg/ml after 72 hrs by agar diffusion test; assay type: functional; conditions: for zone of inhibition at 50000 µg/mL: CECT 2802, 72 h, read-out: DIZ; summary of the method: as §2

Row | SMILES | MIC [1] [µM] | Ratio [2] | zone of inhibition at 50000 µg/mL [3] [mm] | diameter of the inhibition zone (DIZ) [5] | zone of inhibition at 50000 µg/mL [6] [mm] | zone of inhibition at 50000 µg/mL [7] [mm] | diameter of the inhibition zone (DIZ) [8] | zone of inhibition at 50000 µg/mL [9] [mm] | diameter of the inhibition zone (DIZ) [10] | diameter of the inhibition zone (DIZ) [11] | zone of inhibition at 50000 µg/mL [12] [mm] | zone of inhibition at 50000 µg/mL [17] [mm] | diameter of the inhibition zone (DIZ) [14] | diameter of the inhibition zone (DIZ) [16] | further results
1 | CCNC(=O)N[C@@H](CC)CO | > 24.4 | 2 |  |  |  |  |  |  |  |  |  |  |  |  | 
2 | CC[C@@H](CO)NC(=O)c1ccccc1C(=O)N[C@@H](CC)CO | > 16.2 | 2 |  |  |  |  |  |  |  |  |  |  |  |  | 
3 | CC[C@H](CO)NC(=O)/C=C/c1ccccc1 | 9.12 (≈ 2 µg/mL) |  | 12 | inactive | 11 | 12 | inactive | 12 | inactive | inactive | 15 |  |  |  | Selectivity Index [4]: 23.1; IC50 [13]: 211 µM; zone of inhibition at 50000 µg/mL [14]: 13 mm; solubility [15]: < 1 mg/mL; zone of inhibition at 50000 µg/mL [16]: 12 mm; diameter of the inhibition zone (DIZ) [17]: inactive
4 | CC[C@@H](CO)NP(=O)(c1ccccc1)c1ccccc1 | > 17.3 | 2 |  |  |  |  |  |  |  |  |  |  |  |  | 
5 | CC[C@@H](CO)NC(=O)c1ccccc1O | > 23.9 | 2 |  |  |  |  |  |  |  |  |  |  |  |  | 
6 | CC[C@H](CO)NC1c2ccccc2-c2ccccc21 | 19.7 (≈ 5 µg/mL) |  | 17 |  | 17 |  |  | 12 | inactive |  | 17 | 15 |  |  | zone of inhibition at 50000 µg/mL [5]: 16 mm; diameter of the inhibition zone (DIZ) [7]: inactive; zone of inhibition at 50000 µg/mL [8]: 17 mm; zone of inhibition at 50000 µg/mL [18]: 20 mm; zone of inhibition at 50000 µg/mL ([11]; ATCC 8739, 24 h, read-out: DIZ): 12 mm; zone of inhibition at 50000 µg/mL [14]: 22 mm; zone of inhibition at 50000 µg/mL [16]: 22 mm
7 | CC[C@H](CO)N(Cc1ccccc1)Cc1ccccc1 | > 18.6 |  |  |  | 10 | 11 |  | 11 | inactive | inactive | 12 | 11 | inactive | inactive | diameter of the inhibition zone (DIZ) [3]: inactive; zone of inhibition at 50000 µg/mL [5]: 11 mm; zone of inhibition at 50000 µg/mL [8]: 12 mm; diameter of the inhibition zone (DIZ) [18]: inactive
8 | CC[C@H](CO)NC(=O)C(C)(C)C | 28.9 (≈ 5 µg/mL) |  | 11 | inactive |  | 16 | inactive | 15 |  | inactive |  | 11 | inactive | inactive | diameter of the inhibition zone (DIZ) [6]: inactive; zone of inhibition at 50000 µg/mL ([10]; ATCC 6633, 24 h, read-out: DIZ): 15 mm; diameter of the inhibition zone (DIZ) [18]: inactive; diameter of the inhibition zone (DIZ) [12]: inactive
9 | CC[C@H](CO)N1C(=O)c2cccc3cccc(c23)C1=O | > 18.6 |  |  | inactive |  |  | inactive |  | inactive | inactive |  |  | inactive | inactive | diameter of the inhibition zone (DIZ) [3]: inactive; diameter of the inhibition zone (DIZ) [6]: inactive; diameter of the inhibition zone (DIZ) [7]: inactive; diameter of the inhibition zone (DIZ) [9]: inactive; zone of inhibition at 50000 µg/mL [18]: 10 mm; diameter of the inhibition zone (DIZ) [12]: inactive; diameter of the inhibition zone (DIZ) [17]: inactive
